High-throughput results deposited in PubChem by Johns Hopkins Ion Channel Center.
KCNQ1 inh = inhibitors of human KCNQ1 potassium channel. P51787. CHO-K1 KCNQ1, FluxOR thallium flux fluorescence; active compounds read high. B-score at 10 µM. actives 1.3% (n = 310,000). AID 2642;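 active = compounds whose thallium flux B-score, printed positive for inhibition, exceeds three library SD while starting fluorescence stays within three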;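 also: channel opened by potassium depolarization with thallium stimulus after 20 min compound exposure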
Kir21 block = blocks the mouse Kir2.1 inward-rectifier potassium channel; P35561; HEK293-Kir2.1, FluxOR thallium flux fluorescence; active compounds read low; B-score at 10 µM; actives 0.85% (n = 310,000); AID 1672;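 active = fluorescence ratio B-score at or below minus 3 SD of library scores, with starting-brightness B-score within 2 SD, cut at about -4.2 in these data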;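 also: channel flux triggered by added potassium and thallium sulfate stimulus; B-score of peak minus minimum fluorescence over baseline after thallium stimulus; more negative B-score means stronger Kir2.1 block with less thallium influx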
hERG protect = compounds protecting human hERG from proarrhythmic drug block; Q12809; CHO-hERG, FluxOR thallium flux, dofetilide IC70 present; activation (rescue from dofetilide block), less the hit threshold, % at 10 µM; actives 0.51% (n = 310,000);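 active = activation above the mean of controls blocked by dofetilide plus 5 SD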;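 also: thallium influx through hERG after potassium depolarization seen as dye fluorescence rise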
KCNK9 inh = human KCNK9 channel inhibition; actives 1.2% (n = 310,000); AID 488922; B-score at 10 µM; HEK293 KCNK9, FluxOR thallium flux fluorescence; active compounds read low; Q9NPC2;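 active = ratio B-score over 3 SD below the library mean, with starting fluorescence within 5 SD of its mean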;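 also: negative B-score means less thallium flux so channel inhibition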
Target sequence (Q9NPC2 whole entry, looked up): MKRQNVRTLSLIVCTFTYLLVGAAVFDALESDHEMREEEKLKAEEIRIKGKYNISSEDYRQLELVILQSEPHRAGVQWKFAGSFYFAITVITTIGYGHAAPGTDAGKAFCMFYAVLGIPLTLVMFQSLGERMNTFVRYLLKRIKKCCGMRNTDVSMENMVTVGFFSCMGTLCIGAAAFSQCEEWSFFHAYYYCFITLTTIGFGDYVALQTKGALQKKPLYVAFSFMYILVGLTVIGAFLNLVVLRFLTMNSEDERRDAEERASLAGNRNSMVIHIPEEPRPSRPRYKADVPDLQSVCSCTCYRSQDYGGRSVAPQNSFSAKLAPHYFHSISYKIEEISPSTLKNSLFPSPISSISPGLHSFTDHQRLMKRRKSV
KCNK3 inh = human KCNK3 channel inhibition, primary screen; O14649; CHO-KCNK3 thallium flux, FluxOR fluorescence; active compounds read low; B-score at 10 µM; actives 0.84% (n = 340,000); AID 602410;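 active = B-score under library mean minus 4 SD, starting fluorescence ratio at most library mean plus 5 SD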;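 also: more negative B-score means stronger inhibition of thallium flux through KCNK3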
KCNQ1 act = potentiates or activates the human KCNQ1 potassium channel; AID 2648; actives 0.35% (n = 310,000); CHO-K1 KCNQ1, thallium flux FluxOR fluorescence; active compounds read high; B-score at 10 µM;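 active = fluorescence ratio B-score, a plate-corrected score, at least three library SD, with initial intensity B-score within 5 SD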
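Schedule – 37 °C overnight plating, 90-min dark dye load, 20-min compound pretreatment · System – stable KCNQ1 CHO-K1 line · Probe or stimulus – thallium- and potassium-containing depolarizing buffer · Measured by – kinetic FluxOR fluorescence, 10 s baseline plus 110 s post-stimulus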
Hits are given with their value. Only some compounds are listed: those with a hit (about 3.8% of all), similar ones and a draw of the others.

Results for CCCc1ccc(C(=O)NNc2ccccc2F)cc1 ?
KCNQ1 inh: inactive; Kir21 block: inactive; hERG protect: inactive; KCNK9 inh: inactive; KCNK3 inh: inactive; KCNQ1 act: inactive

Results for Cc1csc(C(C)N(C)C(=O)c2ccc(OC3CCN(Cc4ccccn4)CC3)cc2)n1 (stereo not drawn) ?
KCNQ1 inh: inactive; Kir21 block: inactive; hERG protect: inactive; KCNK9 inh: inactive; KCNK3 inh: inactive; KCNQ1 act: inactive

Results for CC(NC(=O)C(=O)NCCN1CCN(C(=O)c2ccc([N+](=O)[O-])cc2)CC1)c1ccccc1 (stereo not drawn) ?
KCNQ1 inh: inactive; Kir21 block: inactive; hERG protect: inactive; KCNK9 inh: inactive; KCNK3 inh: inactive; KCNQ1 act: inactive

Results for C/C(=N\NC(=S)Nc1cccc(C)c1)c1ccco1 ?
KCNQ1 inh: inactive; Kir21 block: inactive; hERG protect: 5.8; KCNK9 inh: inactive; KCNK3 inh: inactive; KCNQ1 act: 13

What do the screens show for `COc1ccc(C(CC(=O)O)NS(=O)(=O)c2ccc3c(c2)N(C(C)=O)CC(C)O3)cc1` (stereo not drawn)?
KCNQ1 inh: inactive; Kir21 block: inactive; hERG protect: inactive; KCNK9 inh: inactive; KCNK3 inh: inactive; KCNQ1 act: inactive

How did c1ccc(Cc2nc3ccccc3n2Cc2ccccc2)cc1 do in these assays?
KCNQ1 inh: inactive; Kir21 block: -7.2; hERG protect: inactive; KCNK9 inh: inactive; KCNK3 inh: inactive; KCNQ1 act: inactive

What do the screens show for `COC(=O)[C@H](CC(C)C)NCc1cccc(CN[C@@H](CC(C)C)C(=O)OC)c1`?
KCNQ1 inh: inactive; Kir21 block: -4.3; hERG protect: inactive; KCNK9 inh: inactive; KCNK3 inh: inactive; KCNQ1 act: inactive

How did Cc1onc(-c2ccccc2)c1C(=O)NNC(=S)NC(=O)c1ccc(Cl)cc1Cl do in these assays?
KCNQ1 inh: inactive; Kir21 block: inactive; hERG protect: inactive; KCNK9 inh: inactive; KCNK3 inh: inactive; KCNQ1 act: 20

What do the screens show for `Cc1cc(Br)ccc1OCCNCc1ccccc1`?
KCNQ1 inh: inactive; Kir21 block: -10; hERG protect: inactive; KCNK9 inh: inactive; KCNK3 inh: inactive; KCNQ1 act: inactive

What do the screens show for `Cc1ccc(-c2nc3ccccc3c(=O)n2O)cc1`?
KCNQ1 inh: inactive; Kir21 block: inactive; hERG protect: 7.7; KCNK9 inh: inactive; KCNK3 inh: inactive; KCNQ1 act: inactive

Results for CC(C)On1c(SCC(=O)N(C)C)nc2ccccc2c1=O ?
KCNQ1 inh: inactive; Kir21 block: inactive; hERG protect: inactive; KCNK9 inh: inactive; KCNQ1 act: inactive

What do the screens show for `CC(=O)C1=C(C)NC(SCC(=O)c2ccc(Cl)cc2)=C(C#N)C1c1ccco1` (stereo not drawn)?
KCNQ1 inh: inactive; Kir21 block: inactive; hERG protect: inactive; KCNK9 inh: -15; KCNK3 inh: inactive; KCNQ1 act: inactive

How did CN(C(=O)c1cnccn1)c1nnc(-c2cnccn2)s1 do in these assays?
KCNQ1 inh: inactive; Kir21 block: inactive; hERG protect: 10; KCNK9 inh: inactive; KCNK3 inh: inactive; KCNQ1 act: inactive

Results for CCOC(=O)c1cc2c(ccn2-c2ccc(F)cc2)n1CC(=O)NC(C)(C)C ?
KCNQ1 inh: inactive; Kir21 block: inactive; hERG protect: inactive; KCNK9 inh: inactive; KCNQ1 act: inactive

Results for CCCCN1CC(=O)N2[C@H]3c4ccccc4OC[C@@H]3[C@H](c3ccccc3)[C@]2(C)C1=O ?
KCNK3 inh: inactive

What do the screens show for `CC(C)c1ccc(C(C)NC(=S)NC2CCCCC2)cc1` (stereo not drawn)?
KCNQ1 inh: inactive; Kir21 block: inactive; hERG protect: inactive; KCNK9 inh: inactive; KCNK3 inh: inactive; KCNQ1 act: inactive

How did C/C(=N\NC(=O)c1ccc(O)cc1)c1ccc2c(c1)Nc1ccccc1S2 do in these assays?
KCNQ1 inh: 6; Kir21 block: inactive; hERG protect: inactive; KCNK9 inh: inactive; KCNK3 inh: inactive; KCNQ1 act: inactive

Results for COc1ccc(C(C(=O)NC(C)(C)C)N(CCc2ccccc2)C(=O)CCC(=O)Nc2cc(C)on2)cc1 (stereo not drawn) ?
KCNQ1 inh: inactive; Kir21 block: inactive; hERG protect: inactive; KCNK9 inh: inactive; KCNK3 inh: inactive; KCNQ1 act: inactive

How did O=C1c2ccccc2S(=O)(=O)N1CCS(=O)(=O)c1ccc(F)cc1 do in these assays?
KCNQ1 inh: inactive; Kir21 block: inactive; hERG protect: inactive; KCNK9 inh: inactive; KCNK3 inh: inactive; KCNQ1 act: inactive

How did Oc1ccc2ccccc2c1C=Nc1ccc(Cl)cn1 do in these assays?
KCNQ1 inh: inactive; Kir21 block: inactive; hERG protect: inactive; KCNK9 inh: inactive; KCNK3 inh: inactive; KCNQ1 act: inactive

What do the screens show for `O=c1c(/C=C(\O)c2ccccc2)nc2ccccc2n1-c1ccccc1`?
KCNQ1 inh: inactive; Kir21 block: inactive; hERG protect: inactive; KCNK9 inh: -8.1; KCNK3 inh: inactive; KCNQ1 act: inactive

What do the screens show for `O=C(c1cccc(Cl)c1)C1CCCN(C(=O)c2ccc3c(c2)OCO3)C1` (stereo not drawn)?
KCNQ1 inh: inactive; Kir21 block: -4.8; hERG protect: inactive; KCNK9 inh: inactive; KCNK3 inh: inactive; KCNQ1 act: inactive

Results for CC1=CC(C)(C)N(C(=O)CNC2CCCC2)c2cc(C)ccc21 ?
KCNQ1 inh: inactive; Kir21 block: inactive; hERG protect: inactive; KCNK9 inh: inactive; KCNK3 inh: inactive; KCNQ1 act: inactive

Results for CCOc1cc(CNCCO)cc(Br)c1OCc1ccccc1Cl ?
KCNQ1 inh: inactive; Kir21 block: -9; hERG protect: inactive; KCNK9 inh: inactive; KCNK3 inh: inactive; KCNQ1 act: inactive

Results for CNCc1cc(Br)c(OCC(=O)Nc2ccccc2OC)c(OC)c1 ?
KCNQ1 inh: inactive; Kir21 block: inactive; hERG protect: inactive; KCNK9 inh: inactive; KCNK3 inh: inactive; KCNQ1 act: inactive

Results for CC(=O)CC1OC(=O)C(Br)=C1NCc1ccccc1 (stereo not drawn) ?
KCNQ1 inh: 6; Kir21 block: inactive; hERG protect: inactive; KCNK9 inh: inactive; KCNK3 inh: inactive; KCNQ1 act: inactive

Results for CSc1nnc(-c2sccc2OCc2ccc(C)cc2)n1C ?
KCNQ1 inh: inactive; Kir21 block: -4.3; hERG protect: inactive; KCNK9 inh: inactive; KCNK3 inh: inactive; KCNQ1 act: inactive

What do the screens show for `CC(OC(=O)c1ccc2c(=O)n3c(nc2c1)CCC3)C(=O)NC1CCCCC1C` (stereo not drawn)?
KCNQ1 inh: inactive; Kir21 block: inactive; hERG protect: inactive; KCNK9 inh: inactive; KCNK3 inh: inactive; KCNQ1 act: inactive

What do the screens show for `Cc1ccc2c(cnn2C(=O)CCC(=O)NC2CCCCC2)c1`?
KCNQ1 inh: inactive; Kir21 block: inactive; hERG protect: inactive; KCNK9 inh: inactive; KCNK3 inh: inactive; KCNQ1 act: inactive

How did COCCN1C(=O)N[C@@H](c2cccc(F)c2)C(C(=O)OC)=C1C do in these assays?
KCNQ1 inh: inactive; Kir21 block: inactive; hERG protect: 4.9; KCNK9 inh: inactive; KCNK3 inh: inactive; KCNQ1 act: inactive
